Experimental data taken from ChEMBL document CHEMBL5653631, “A Potent and Selective ULK1 Inhibitor Suppresses Autophagy and Sensitizes Cancer Cells to Nutrient Stress” (iScience, 2018).
One block for each compound: values may come before it.

Columns and labels:
[1] = biological target: Serine/threonine-protein kinase Nek7 (Homo sapiens) (UniProt Q8TDX7); experiment: Inhibition of human recombinant NEK7 at 500 nM related to control ULK1
[2] = biological target: Serine/threonine-protein kinase PAK 6 (Homo sapiens) (UniProt Q9NQU5); experiment: Inhibition of human recombinant PAK6 at 500 nM related to control ULK1
Serine/threonine-protein kinase PAK 6 (Homo sapiens), sequence (Q9NQU5 whole entry, looked up): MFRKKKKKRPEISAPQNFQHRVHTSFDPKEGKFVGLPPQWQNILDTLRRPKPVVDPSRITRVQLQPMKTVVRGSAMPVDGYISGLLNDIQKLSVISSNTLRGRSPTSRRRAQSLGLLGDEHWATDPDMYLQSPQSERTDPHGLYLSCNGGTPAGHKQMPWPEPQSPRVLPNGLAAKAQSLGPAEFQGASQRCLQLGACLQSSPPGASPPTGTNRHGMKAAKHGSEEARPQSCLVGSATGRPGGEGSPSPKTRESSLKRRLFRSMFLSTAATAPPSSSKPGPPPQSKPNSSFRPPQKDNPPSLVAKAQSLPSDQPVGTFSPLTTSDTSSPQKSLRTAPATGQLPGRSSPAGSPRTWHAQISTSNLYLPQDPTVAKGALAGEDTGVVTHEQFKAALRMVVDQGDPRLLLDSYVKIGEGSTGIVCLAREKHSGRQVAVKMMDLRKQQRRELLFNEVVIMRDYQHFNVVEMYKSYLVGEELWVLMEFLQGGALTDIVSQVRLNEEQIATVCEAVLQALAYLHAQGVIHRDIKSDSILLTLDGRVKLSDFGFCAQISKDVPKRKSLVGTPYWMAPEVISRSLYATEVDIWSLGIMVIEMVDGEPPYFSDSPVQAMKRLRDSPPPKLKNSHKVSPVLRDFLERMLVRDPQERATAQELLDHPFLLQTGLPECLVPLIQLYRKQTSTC

[3] = biological target: TRAF2 and NCK-interacting protein kinase (Homo sapiens) (UniProt Q9UKE5); experiment: Inhibition of human recombinant TNIK at 500 nM in presence of ATP by radiometric assay relative to control
TRAF2 and NCK-interacting protein kinase (Homo sapiens), sequence (Q9UKE5 whole entry, looked up): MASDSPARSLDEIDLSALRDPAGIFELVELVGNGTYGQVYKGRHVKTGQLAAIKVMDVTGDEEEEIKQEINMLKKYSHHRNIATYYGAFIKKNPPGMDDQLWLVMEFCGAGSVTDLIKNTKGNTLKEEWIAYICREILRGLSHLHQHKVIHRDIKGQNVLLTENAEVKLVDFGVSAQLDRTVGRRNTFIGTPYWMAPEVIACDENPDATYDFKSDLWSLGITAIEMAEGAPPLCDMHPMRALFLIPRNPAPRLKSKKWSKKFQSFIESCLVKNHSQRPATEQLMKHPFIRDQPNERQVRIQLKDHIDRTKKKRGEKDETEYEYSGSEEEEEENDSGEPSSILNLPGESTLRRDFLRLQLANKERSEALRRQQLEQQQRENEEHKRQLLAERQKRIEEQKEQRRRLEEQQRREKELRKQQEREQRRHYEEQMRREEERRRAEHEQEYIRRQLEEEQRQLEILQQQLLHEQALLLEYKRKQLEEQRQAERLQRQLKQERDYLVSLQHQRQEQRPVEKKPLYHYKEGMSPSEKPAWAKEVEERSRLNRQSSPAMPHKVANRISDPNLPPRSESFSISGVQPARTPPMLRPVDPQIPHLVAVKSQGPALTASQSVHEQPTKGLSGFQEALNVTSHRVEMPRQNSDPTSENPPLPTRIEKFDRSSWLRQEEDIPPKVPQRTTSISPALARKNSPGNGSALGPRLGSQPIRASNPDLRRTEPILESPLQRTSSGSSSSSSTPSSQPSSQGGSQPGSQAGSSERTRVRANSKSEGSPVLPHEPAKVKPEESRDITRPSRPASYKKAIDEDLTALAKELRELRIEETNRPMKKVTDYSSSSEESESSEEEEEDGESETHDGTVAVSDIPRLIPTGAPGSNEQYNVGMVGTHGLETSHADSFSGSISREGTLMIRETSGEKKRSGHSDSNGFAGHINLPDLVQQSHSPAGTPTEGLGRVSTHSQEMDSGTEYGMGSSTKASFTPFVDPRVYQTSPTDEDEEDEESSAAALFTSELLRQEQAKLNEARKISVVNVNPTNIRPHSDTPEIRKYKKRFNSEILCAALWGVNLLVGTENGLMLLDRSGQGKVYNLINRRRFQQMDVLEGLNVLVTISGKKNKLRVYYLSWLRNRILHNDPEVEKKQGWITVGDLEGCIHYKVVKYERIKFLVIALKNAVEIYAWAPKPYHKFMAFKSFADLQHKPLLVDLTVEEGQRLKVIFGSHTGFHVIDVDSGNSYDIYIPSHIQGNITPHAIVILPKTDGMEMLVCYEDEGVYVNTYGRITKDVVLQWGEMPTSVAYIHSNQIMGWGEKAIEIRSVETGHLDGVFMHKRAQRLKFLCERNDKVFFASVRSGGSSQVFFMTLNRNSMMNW

[4] = biological target: Platelet-derived growth factor receptor beta (Homo sapiens) (UniProt P09619); experiment: Inhibition of human recombinant PDGFRb at 500 nM related to control ULK1
[5] = biological target: Tyrosine-protein kinase Fer (Homo sapiens) (UniProt P16591); experiment: Inhibition of human recombinant FER at 500 nM in presence of ATP by radiometric assay relative to control
[6] = biological target: Mitogen-activated protein kinase kinase kinase 9 (Homo sapiens) (UniProt P80192); experiment: Inhibition of human recombinant MLK1 at 500 nM related to control ULK1
[7] = biological target: Cyclin-dependent kinase 18 (Homo sapiens) (UniProt Q07002); experiment: Inhibition of human recombinant PCTAIRE3 at 500 nM in presence of ATP by radiometric assay relative to control
Cyclin-dependent kinase 18 (Homo sapiens), sequence (Q07002 whole entry): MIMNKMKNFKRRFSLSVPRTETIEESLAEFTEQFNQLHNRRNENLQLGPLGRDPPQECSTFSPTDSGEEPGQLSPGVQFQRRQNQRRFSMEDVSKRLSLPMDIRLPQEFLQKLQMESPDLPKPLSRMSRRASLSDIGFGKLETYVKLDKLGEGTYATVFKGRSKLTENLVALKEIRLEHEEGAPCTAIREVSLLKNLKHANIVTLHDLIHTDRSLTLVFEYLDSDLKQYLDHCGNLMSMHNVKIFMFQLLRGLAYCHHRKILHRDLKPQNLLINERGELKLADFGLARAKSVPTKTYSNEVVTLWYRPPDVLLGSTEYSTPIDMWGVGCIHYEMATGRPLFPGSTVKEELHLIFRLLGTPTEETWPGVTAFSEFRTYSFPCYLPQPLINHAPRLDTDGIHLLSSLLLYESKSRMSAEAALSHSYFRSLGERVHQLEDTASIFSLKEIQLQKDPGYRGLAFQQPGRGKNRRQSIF

[8] = biological target: Dual specificity mitogen-activated protein kinase kinase 1 (Homo sapiens) (UniProt Q02750); experiment: Inhibition of human recombinant MAP2K1 at 500 nM related to control ULK1
[9] = biological target: Non-receptor tyrosine-protein kinase TYK2 (Homo sapiens) (UniProt P29597); experiment: Inhibition of human recombinant TYK2 at 15 nM related to control ULK1
Non-receptor tyrosine-protein kinase TYK2 (Homo sapiens), sequence (P29597 whole entry): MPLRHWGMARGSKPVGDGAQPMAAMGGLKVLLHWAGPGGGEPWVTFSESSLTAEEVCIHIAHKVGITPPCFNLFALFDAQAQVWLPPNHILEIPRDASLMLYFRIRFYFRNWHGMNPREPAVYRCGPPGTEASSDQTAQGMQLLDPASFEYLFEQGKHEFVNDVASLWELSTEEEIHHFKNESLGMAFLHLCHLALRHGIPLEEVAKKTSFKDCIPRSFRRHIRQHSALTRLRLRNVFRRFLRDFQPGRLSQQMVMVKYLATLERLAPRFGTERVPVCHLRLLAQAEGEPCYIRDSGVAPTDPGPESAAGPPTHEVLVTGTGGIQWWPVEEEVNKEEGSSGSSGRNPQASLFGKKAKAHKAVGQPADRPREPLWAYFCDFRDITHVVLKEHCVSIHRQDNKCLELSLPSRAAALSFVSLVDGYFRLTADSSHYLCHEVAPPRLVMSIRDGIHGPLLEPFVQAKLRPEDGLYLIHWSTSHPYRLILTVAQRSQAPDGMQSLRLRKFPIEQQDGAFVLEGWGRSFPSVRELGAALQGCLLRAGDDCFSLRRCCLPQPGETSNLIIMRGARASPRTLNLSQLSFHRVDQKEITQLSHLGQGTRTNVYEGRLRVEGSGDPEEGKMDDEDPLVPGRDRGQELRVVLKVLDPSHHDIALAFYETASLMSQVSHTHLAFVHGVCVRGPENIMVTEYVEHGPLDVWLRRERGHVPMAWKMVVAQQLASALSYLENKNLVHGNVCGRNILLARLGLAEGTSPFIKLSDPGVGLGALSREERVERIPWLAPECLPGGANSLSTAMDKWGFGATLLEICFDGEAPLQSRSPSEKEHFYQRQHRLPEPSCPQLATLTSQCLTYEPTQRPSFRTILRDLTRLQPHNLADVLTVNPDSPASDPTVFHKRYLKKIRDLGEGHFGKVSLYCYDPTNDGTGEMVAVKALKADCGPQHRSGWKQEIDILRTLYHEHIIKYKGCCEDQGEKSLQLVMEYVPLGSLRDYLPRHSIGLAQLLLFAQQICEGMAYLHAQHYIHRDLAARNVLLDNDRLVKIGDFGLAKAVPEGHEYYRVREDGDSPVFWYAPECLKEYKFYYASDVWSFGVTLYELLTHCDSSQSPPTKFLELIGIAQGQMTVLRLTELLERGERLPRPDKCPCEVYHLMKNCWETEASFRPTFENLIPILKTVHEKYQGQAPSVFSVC

[10] = biological target: Protein kinase C eta type (Homo sapiens) (UniProt P24723); experiment: Inhibition of human recombinant PKCH at 15 nM related to control ULK1
Protein kinase C eta type (Homo sapiens), sequence (P24723 whole entry): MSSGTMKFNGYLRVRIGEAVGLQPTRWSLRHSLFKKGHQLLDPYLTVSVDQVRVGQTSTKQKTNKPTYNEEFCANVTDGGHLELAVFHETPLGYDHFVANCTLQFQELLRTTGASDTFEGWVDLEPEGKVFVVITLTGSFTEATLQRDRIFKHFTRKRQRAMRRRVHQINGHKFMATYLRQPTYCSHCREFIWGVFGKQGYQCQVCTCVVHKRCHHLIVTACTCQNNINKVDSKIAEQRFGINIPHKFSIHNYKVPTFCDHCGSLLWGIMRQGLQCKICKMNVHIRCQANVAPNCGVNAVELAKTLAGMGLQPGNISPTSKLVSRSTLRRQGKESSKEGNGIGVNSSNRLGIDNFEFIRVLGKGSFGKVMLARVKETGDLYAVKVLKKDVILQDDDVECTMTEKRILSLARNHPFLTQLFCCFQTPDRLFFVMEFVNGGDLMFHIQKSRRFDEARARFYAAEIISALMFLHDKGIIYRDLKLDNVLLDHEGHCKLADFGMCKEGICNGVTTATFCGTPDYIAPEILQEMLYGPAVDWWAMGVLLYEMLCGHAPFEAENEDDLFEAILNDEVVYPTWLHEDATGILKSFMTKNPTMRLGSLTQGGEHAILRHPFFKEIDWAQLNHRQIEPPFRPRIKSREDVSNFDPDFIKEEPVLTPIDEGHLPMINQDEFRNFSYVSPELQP

[11] = biological target: Mitogen-activated protein kinase kinase kinase 10 (Homo sapiens) (UniProt Q02779); experiment: Inhibition of human recombinant MLK2 at 15 nM in presence of ATP by radiometric assay relative to control
[12] = biological target: T1, Rhodopsin kinase GRK1 (Homo sapiens) (UniProt Q15835); experiment: Inhibition of human recombinant RHOK at 15 nM in presence of ATP by radiometric assay relative to control
T1 sequence (whole entry): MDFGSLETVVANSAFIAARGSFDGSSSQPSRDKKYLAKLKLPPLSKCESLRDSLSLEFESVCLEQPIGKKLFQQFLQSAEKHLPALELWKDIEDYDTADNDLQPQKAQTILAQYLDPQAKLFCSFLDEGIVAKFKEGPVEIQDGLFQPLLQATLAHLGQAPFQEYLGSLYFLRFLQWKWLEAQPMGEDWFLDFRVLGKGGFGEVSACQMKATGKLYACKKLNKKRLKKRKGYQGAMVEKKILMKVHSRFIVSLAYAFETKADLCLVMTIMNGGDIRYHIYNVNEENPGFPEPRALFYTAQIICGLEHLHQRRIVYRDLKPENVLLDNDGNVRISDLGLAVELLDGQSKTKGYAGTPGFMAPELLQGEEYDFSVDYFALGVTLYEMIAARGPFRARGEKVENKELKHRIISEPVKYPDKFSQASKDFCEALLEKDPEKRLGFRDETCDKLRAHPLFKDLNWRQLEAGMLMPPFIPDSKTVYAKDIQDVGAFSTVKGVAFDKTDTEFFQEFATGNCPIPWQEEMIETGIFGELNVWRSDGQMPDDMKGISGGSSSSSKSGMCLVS

[13] = biological target: Tyrosine-protein kinase Blk (Homo sapiens) (UniProt P51451); experiment: Inhibition of human recombinant BLK at 15 nM in presence of ATP by radiometric assay relative to control
Tyrosine-protein kinase Blk (Homo sapiens), sequence (P51451 2-505 limits assumed): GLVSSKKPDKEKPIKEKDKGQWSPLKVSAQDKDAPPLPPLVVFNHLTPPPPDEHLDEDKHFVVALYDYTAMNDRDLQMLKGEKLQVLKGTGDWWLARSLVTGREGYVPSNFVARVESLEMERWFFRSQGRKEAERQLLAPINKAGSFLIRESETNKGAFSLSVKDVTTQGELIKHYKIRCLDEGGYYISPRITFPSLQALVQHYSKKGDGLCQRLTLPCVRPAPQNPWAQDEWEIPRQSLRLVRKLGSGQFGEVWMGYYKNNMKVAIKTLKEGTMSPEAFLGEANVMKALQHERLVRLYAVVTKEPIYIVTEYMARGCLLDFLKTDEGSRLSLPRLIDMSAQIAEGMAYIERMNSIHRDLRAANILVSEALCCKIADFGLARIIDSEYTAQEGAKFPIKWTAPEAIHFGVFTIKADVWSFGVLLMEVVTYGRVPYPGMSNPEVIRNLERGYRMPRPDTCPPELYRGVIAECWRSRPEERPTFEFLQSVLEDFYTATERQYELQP
How it was run: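 Part of a radiometric in vitro activity panel of 327 recombinant human kinases. Each kinase was tested in duplicate at one inhibitor concentration. Activity remaining was expressed as a percentage of the vehicle control, and percent inhibition was taken as 100 minus that value.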

[14] = biological target: Mitogen-activated protein kinase 8 (Homo sapiens) (UniProt P45983); experiment: Inhibition of human recombinant JNK1 at 15 nM related to control ULK1
[15] = biological target: T2, Serine/threonine-protein kinase DCLK2 (Homo sapiens) (UniProt Q8N568); experiment: Inhibition of human recombinant DCAMKL2 at 15 nM related to control ULK1
T2 sequence (whole entry): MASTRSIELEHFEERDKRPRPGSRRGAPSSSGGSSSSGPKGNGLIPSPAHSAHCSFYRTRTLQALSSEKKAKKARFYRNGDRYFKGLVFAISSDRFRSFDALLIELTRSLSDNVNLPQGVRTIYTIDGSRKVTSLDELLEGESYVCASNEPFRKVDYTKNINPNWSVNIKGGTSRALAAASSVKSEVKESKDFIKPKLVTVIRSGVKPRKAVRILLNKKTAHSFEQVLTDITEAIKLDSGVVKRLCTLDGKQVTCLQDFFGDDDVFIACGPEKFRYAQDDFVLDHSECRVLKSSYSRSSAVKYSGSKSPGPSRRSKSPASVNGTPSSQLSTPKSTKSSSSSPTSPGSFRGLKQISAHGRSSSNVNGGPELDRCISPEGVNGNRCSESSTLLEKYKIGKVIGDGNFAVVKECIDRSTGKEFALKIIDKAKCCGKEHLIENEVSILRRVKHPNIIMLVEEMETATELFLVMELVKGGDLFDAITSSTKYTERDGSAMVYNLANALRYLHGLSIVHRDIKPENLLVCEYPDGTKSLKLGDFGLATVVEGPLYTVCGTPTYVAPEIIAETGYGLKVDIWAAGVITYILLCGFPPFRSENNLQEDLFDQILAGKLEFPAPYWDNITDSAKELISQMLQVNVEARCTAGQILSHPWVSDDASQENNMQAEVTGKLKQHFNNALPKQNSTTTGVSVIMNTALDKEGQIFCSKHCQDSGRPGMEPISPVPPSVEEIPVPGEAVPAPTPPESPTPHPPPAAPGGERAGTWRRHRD

[16] = biological target: Cyclin-dependent kinase 2 (Homo sapiens) (UniProt P24941); experiment: Inhibition of human recombinant CDK2 at 40 nM related to control ULK1
[17] = biological target: T3, Serine/threonine-protein kinase 17B (Homo sapiens) (UniProt O94768); experiment: Inhibition of human recombinant DRAK2 at 40 nM related to control ULK1
T3 sequence (whole entry): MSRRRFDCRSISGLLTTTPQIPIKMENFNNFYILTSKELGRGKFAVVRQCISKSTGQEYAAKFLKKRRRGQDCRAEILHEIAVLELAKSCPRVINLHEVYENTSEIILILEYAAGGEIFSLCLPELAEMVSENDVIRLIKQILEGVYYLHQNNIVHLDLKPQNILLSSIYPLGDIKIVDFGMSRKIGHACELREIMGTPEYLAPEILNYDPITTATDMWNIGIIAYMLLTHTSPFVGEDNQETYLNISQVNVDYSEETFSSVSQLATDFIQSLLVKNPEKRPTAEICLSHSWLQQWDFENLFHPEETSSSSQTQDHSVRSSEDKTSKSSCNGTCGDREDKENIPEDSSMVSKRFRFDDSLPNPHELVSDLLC

- fold change (FC) [1]: 0
- fold change (FC) [2]: 0.26
- inhibition [3]: 4%
- fold change (FC) [4]: 0
- inhibition [5]: 0%
- fold change (FC) [6]: 1.18
- inhibition [7]: 20%
- fold change (FC) [8]: 0
SMILES: CNC(=O)c1ccccc1Oc1nc(Nc2cc(OC)c(OC)c(OC)c2)ncc1Br

- fold change (FC) [9]: 0.02
- fold change (FC) [10]: 0
- inhibition [11]: 12%
- inhibition [12]: 0%
- inhibition [13]: 10%
- fold change (FC) [14]: 0.09
- fold change (FC) [15]: 0.14
SMILES: CC(C)[C@H](NC(=O)c1cc(-c2cnn3cc(-c4ccc(OCCN5CCCCC5)cc4)cnc23)cs1)C(F)(F)F

- fold change (FC) [16]: 0.4
- fold change (FC) [17]: 0.53
SMILES: O=C(N[C@@H](C1CC1)C(F)(F)F)c1cc(-c2cnn3cc(-c4ccc(F)cc4)cnc23)cs1
